Assay outcomes deposited in PubChem BioAssay by Broad Institute.
Wnt bcat act – Wnt/beta-catenin pathway activators, primary screen, cell-based, plate reader, single point; AID 743398, 2014; activation, % at 9.35 µM; actives 1.2% (n = 300,000); Wnt/beta-catenin reporter cell assay, activator; in the data active = activation above about 30%, passing the limit was not always enough; inconclusive = no clear call, values can overlap the other calls;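 also: 0% = neutral control wells and 100% = positive control wells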
MITF TRPM1 HTS – activators of MITF-driven TRPM1 promoter reporter, primary screen, cell-based, SK-MEL-5, luciferase, single point; actives 0.75% (n = 300,000); AID 588334, 2011; SK-MEL-5 TRPM1-promoter luciferase, 24 h; % of positive control, neutral wells = 0; activation, % at 12.5 µM;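 active = mean activation of at least 80% with every replicate also reaching 80%; inconclusive = mean reaches 80% but some replicate falls short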;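 also: 0% = neutral control wells and 100% = parthenolide positive control wells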
ERAP1 inh – human ERAP1 aminopeptidase inhibitors, primary screen, biochemical, single point, plate reader; recombinant ERAP1, Leu-AMC fluorescence, 60 min; actives 0.15% (n = 340,000); AID 652197, 2013; inhibition, % at 10.7 µM; Endoplasmic reticulum aminopeptidase 1 (Homo sapiens), Q9NZ08;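 active = mean replicate inhibition of at least 30%, or all replicates individually reaching that 30% level; inactive = mean below 30% and not every replicate reaching it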;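 also: 0% = neutral control wells and 100% = L-leucinethiol positive control wells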
Target sequence (Q9NZ08 whole entry, looked up): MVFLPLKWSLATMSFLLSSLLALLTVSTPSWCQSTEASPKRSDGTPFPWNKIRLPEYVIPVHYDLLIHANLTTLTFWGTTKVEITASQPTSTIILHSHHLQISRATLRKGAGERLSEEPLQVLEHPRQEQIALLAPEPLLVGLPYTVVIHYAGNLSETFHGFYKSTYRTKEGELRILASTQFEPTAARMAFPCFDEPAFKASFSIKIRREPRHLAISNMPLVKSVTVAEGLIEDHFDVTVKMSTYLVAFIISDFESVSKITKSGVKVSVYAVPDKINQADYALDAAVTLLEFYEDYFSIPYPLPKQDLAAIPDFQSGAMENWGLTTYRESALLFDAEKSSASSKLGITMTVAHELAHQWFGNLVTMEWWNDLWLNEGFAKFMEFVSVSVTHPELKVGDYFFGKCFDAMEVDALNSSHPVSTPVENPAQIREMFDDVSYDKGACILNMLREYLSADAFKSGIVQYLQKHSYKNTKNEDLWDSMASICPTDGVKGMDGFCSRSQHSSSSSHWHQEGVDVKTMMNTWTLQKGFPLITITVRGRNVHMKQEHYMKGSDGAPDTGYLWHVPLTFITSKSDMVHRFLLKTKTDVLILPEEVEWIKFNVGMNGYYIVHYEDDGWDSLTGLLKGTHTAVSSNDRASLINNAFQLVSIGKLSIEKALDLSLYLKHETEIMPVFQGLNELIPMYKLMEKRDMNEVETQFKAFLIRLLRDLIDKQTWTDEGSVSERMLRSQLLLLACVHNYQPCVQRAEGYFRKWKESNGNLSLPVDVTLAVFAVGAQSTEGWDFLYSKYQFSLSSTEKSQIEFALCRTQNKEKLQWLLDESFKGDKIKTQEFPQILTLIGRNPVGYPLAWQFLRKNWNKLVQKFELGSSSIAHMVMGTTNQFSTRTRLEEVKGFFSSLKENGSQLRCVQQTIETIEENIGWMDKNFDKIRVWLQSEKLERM
Cneo AK release – Cryptococcus neoformans cell lysis inducers, primary screen, AK release luminescence, single concentration. lysis activity, % at 15 µM. AID 651654, 2012. C. neoformans lysis, adenylate kinase release luminescence, 4 h; normalised: neutral wells 0, clomiphene wells 100. actives 0.2% (n = 360,000);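 active = mean lysis activity across replicates of at least 80%, whatever share of replicates individually reach that level; inactive = mean lysis activity below 80%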
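Assay system: log-phase C. neoformans yeast / Quantity: yeast cell density of 5 × 10^6 cells/mL / Medium: fresh YPD growth medium / Compound: single dose / Timing: static 4 h at 37 °C with compound, 1 h detection / Measured by: adenylate kinase release luminescence / Read-out: lysis from increased AK signal / Benchmarks: Clomiphene as positive lysis control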
esBAF inh – Bmi1 luciferase reporter increase in mESCs, primary screen, esBAF inhibitor project, mouse ES cells, Bmi1 luciferase knock-in, single point | reporter increase, % at 12.5 µM | 24 h; 100% = twice the neutral-well signal | actives 2% (n = 350,000); in the data active = activation above about 40%; inconclusive = no clear call, values can overlap the other calls;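 also: 0% = median of the plate's neutral control wells and 100% = double that signal; a rise in the Bmi1 reporter signal indicates esBAF inhibition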
Env fusion inh – inhibitors of HIV-1 Env-driven cell-cell fusion, primary screen, HeLa-JRFL effector, CEM21 target cells, luciferase | inhibition, % at 12.3 µM | actives 1.1% (n = 360,000) | AID 651610, 2012;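 active = mean replicate inhibition score of at least 50 and every replicate individually at or above 50; inconclusive = only one of the two criteria met; inactive = mean below 50 and not all replicates reaching 50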;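 also: 0% = plate neutral controls and 100% = maraviroc near 300 nM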
* hit, by the source's call; ? = inconclusive; nt = no result given; [ ] = another dose, or the depositor's remark. Rows were chosen to be rich in hits. Some 3.5% of all compounds tested hit in one or more screens of this group.

SMILES	Wnt bcat act	MITF TRPM1 HTS	ERAP1 inh	Cneo AK release	esBAF inh	Env fusion inh
COCCN(C(=O)COC(=O)c1ccc(C=O)cc1)c1c(N)n(Cc2ccccc2)c(=O)[nH]c1=O	-4	-2	-2	5	-3	58*
FC(F)(F)c1nnc2c(Sc3ccccc3)nc3ccccc3n12	12	nt	nt	nt	nt	-94
COc1ccc(C(C(=O)NC2CCCC2)N(CC2CCCO2)C(=O)Cn2nnc(-c3ccc(C)o3)n2)cc1 (stereo unspecified)	-2	-9	-2	1	1	1
C[C@@H]1CNC(=O)c2c(C(=O)N3CCN(c4ccccc4)CC3)ncn21	-1	nt	-2	nt	nt	89*
CCc1sc(C(=O)Nc2ccc(N3CCOCC3)cc2)cc1C	-2	53	4	0	nt	-5
CC(=O)c1cccc(NC(=O)c2cc(C(C)C)on2)c1	-7	nt	6	-2	30	-57
Cc1ccc(Sc2cnc3ccccc3n2)cc1	nt	89*	nt	-3	66*	nt
Cc1ccc(NC(=S)NNC(=S)Nc2cccc(C(F)(F)F)c2)cc1	40*	nt	0	-2	nt	-10
COc1ccccc1-c1cc2ccccc2[nH]1	nt	73	nt	-1	74*	-28
COc1cc(/C=C(/C(=O)c2cccs2)c2nc3ccccc3[nH]2)cc(OC)c1O	nt	nt	5	nt	101*	-80
Cc1ccc(-c2ccc3c(c2)O[C@@H](CN(C)Cc2ccc(C(=O)O)cc2)[C@@H](C)CN([C@H](C)CO)S3(=O)=O)cc1	nt	nt	-3	-6	-1	-6[16.7 µM]
Cc1cc(=O)oc2cc(O[C@@H]3O[C@H](CO)[C@@H](O)[C@H](O)[C@H]3O)ccc12	2	-3	3	-4	1	12
CCCCN(C)CCCNC(=O)c1cc(=O)[nH]c2ccc(S(=O)(=O)N3CCCCC3C)cc12 (stereo unspecified)	-1	1	0	nt	nt	60*
O=C(CN1CCOCC1)N1CCCCN2[C@H](CO)[C@H](c3ccc(C#Cc4ccccc4)cc3)[C@H]2C1	nt	nt	2	2	nt	nt
COc1ccccc1N1CCN(/N=C\c2ccccc2)CC1	3	nt	0	0	36	-35
O=C(NCC[C@@H]1CC[C@H](NS(=O)(=O)Cc2ccccc2)[C@@H](CO)O1)C1CCCC1	nt	nt	1	-2	4	6[16.7 µM]
CC(=O)N(C)C[C@H]1Oc2cc(C#CCC3CCCC3)ccc2S(=O)(=O)N([C@H](C)CO)C[C@@H]1C	nt	nt	0	-2	0	-5[16.7 µM]
O=C(CCN1C(=O)/C(=C\c2ccccc2)SC1=S)NCCCN1CCOCC1	-2	6	7	-4	18	-20
CO[C@@H]1CN(C)C(=O)c2cc(NC(=O)c3ccccc3F)ccc2OC[C@@H](C)N(C(C)=O)C[C@H]1C	nt	nt	0	49	-9	5[16.7 µM]
O=C(C[C@H]1CC[C@H]2[C@@H](COC[C@@H](O)CN2S(=O)(=O)c2ccc(Oc3ccccc3)cc2)O1)NC1CCC1	nt	nt	2	86*	-9	nt
CO[C@H]1CN(C)C(=O)c2ccc(NS(=O)(=O)c3ccccc3C)cc2OC[C@H](C)N(C)C[C@@H]1C	nt	nt	-1	nt	nt	nt
Oc1[nH]c2ccccc2c1N=Nc1ccccc1	28	20	1	7	52*	-11
CCCNC(=O)N1CCC2(CC1)CN(C(=O)CC1CC1)[C@@H](CO)c1[nH]c3cc(OC)ccc3c12	nt	nt	1	nt	nt	nt
CCn1c(SCC(=O)NCc2ccc3c(c2)OCO3)nc2c(c1=O)SCC2	31*	-13	-2	12	-4	-7
CCNC(=O)[C@@H]1[C@@H](CO)[C@@H]2Cn3c(ccc(-c4cccc(C(=O)N(C)C)c4)c3=O)[C@H]1N2	nt	nt	1	nt	nt	nt
SMILES	Wnt bcat act	MITF TRPM1 HTS	ERAP1 inh	Cneo AK release	esBAF inh	Env fusion inh
O=C(NCC[C@H]1CC[C@@H](NS(=O)(=O)c2ccc(F)cc2)[C@H](CO)O1)c1ccc2c(c1)OCO2	nt	nt	1	95*	2	6[16.7 µM]
CN1C(=O)c2cc(NC(=O)c3ccc(Cl)cc3)ccc2OC[C@@H]2O[C@H](CC(=O)O)CC[C@@H]21	nt	nt	nt	-1	3	1[16.7 µM]
CO[C@@H](CN(C)C(=O)c1ccccc1F)[C@@H](C)CN([C@H](C)CO)S(=O)(=O)c1ccc(Cl)cc1	nt	nt	2	55	0	nt
COc1ccc(C2N=C(c3ccccc3)NC(c3ccccc3)=N2)cc1	nt	-6	nt	0	-2	nt
Cc1cccc(NC(=S)N=Nc2c(O)n(CN3CCOCC3)c3ccccc23)c1C	-5	-5	nt	0	nt	18
CCOC(=O)c1ccc2nc3c(cc2c1)CCS3	nt	72	nt	2	50*	-10
N/C(=N\OC(=O)c1ccco1)c1cccnc1	38*	32	-8	nt	nt	-7
CCN(C)c1ccc(/C=N\n2nnnc2N)cc1	nt	28	nt	-3	nt	-406
CNc1nc(Cl)nc(Nc2ccccc2)n1	8	8	-1	nt	nt	-86
C[C@@H]1CCCCO[C@H](CN(C)Cc2ccc(C(=O)O)cc2)[C@H](C)CN([C@H](C)CO)C(=O)c2cc(NC(=O)c3ccccc3)ccc2O1	nt	nt	-1	43	3	-27[16.7 µM]
COc1ccc2oc(=N)c(C(=O)Nc3ccccc3)cc2c1	nt	25	nt	-2	28	nt
Oc1ccc(Cl)cc1-c1cc(-c2ccco2)[nH]n1	6	-4	nt	-1	11	nt
Fc1ccccc1COc1ccc(/C=N/n2cnnc2)cc1	37*	nt	nt	1	38	-27
O=C1C(=C(I)I)c2ccccc2-c2ccccc21	-6	-98	36*	nt	nt	43
O=C(Nc1cccnc1)c1cc(-c2ccc(Cl)c(Cl)c2)on1	14	16	-3	0	7	-10
Clc1ccccc1OCc1nc(-c2ccc(Br)o2)no1	16	nt	5	-9	54*	-3
